Laboratory results published in ChEMBL document CHEMBL1821582, “SAR analysis of innovative selective small molecule antagonists of sphingosine-1-phosphate 4 (S1P₄) receptor” (Bioorg Med Chem Lett, 2011).
pIC50: −log10 of the molar value. Calls of active or inactive are those of the source. No cut-off for these calls is given here.

Columns and labels:
[1] = target: T1, Sphingosine 1-phosphate receptor 4 (Homo sapiens, UniProt O95977); assay: Antagonist activity at human S1P4 receptor expressed in EDG6-bla U2OS cells coexpressing human endothelial differentiation gene 6 linked to GAL4-VP16 assessed as beta-lactamase expression by FRET assay; type: functional, cell-based
T1 sequence (O95977 whole entry): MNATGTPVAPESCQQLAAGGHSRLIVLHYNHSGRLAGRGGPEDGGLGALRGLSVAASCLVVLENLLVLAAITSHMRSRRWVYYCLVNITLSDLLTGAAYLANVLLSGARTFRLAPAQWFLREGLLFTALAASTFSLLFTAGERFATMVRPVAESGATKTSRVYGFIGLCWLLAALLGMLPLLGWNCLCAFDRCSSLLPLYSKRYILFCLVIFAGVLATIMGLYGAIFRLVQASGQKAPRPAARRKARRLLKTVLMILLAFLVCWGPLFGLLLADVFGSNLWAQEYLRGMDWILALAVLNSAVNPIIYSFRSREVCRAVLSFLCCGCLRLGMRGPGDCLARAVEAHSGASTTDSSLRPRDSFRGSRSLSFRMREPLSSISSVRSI
Method in brief: (§1)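 Human EDG6 (S1P4) Tango assay in U2OS cells: the receptor is fused via a TEV protease site to a GAL4-VP16 transcription factor, with a co-expressed beta-arrestin/TEV protease fusion. Read-out is a beta-lactamase reporter driven by a UAS response element. Compounds were tested up to 25 μM, with percentage inhibition at 25 μM; values are the mean of n = 3 determinations.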

[2] = target: T2, Sphingosine 1-phosphate receptor 4 (Homo sapiens) (UniProt O95977); assay: Antagonist activity at human S1P4 receptor expressed in EDG6-bla U2OS cells coexpressing human endothelial differentiation gene 6 linked to GAL4-VP16 assessed as beta-lactamase expression at 25 uM by FRET assay; type: functional, cell-based; method in brief: as §1
T2 sequence (whole entry): T1 sequence (O95977 whole entry)

[3] = target: T3, Sphingosine 1-phosphate receptor 3 (Homo sapiens, UniProt Q99500); assay: Inhibition of S1P3 receptor at 25 uM
[4] = target: T4, Sphingosine 1-phosphate receptor 2 (Homo sapiens, UniProt O95136); assay: Antagonist activity at S1P2 receptor; type: functional
[5] = target: T5, Sphingosine 1-phosphate receptor 1 (Homo sapiens, UniProt P21453); assay: Antagonist activity at S1P1 receptor upto 25 uM; type: functional
[6] = target: T4, Sphingosine 1-phosphate receptor 2; assay: Inhibition of S1P2 receptor; conditions: concentration not given here
[7] = target: T6, Sphingosine 1-phosphate receptor 5 (Homo sapiens, UniProt Q9H228); assay: Inhibition of S1P5 receptor at 25 uM
[8] = target: T5, Sphingosine 1-phosphate receptor 1; assay: Antagonist activity at S1P1 receptor; type: functional
[9] = target: T3, Sphingosine 1-phosphate receptor 3; assay: Antagonist activity at S1P3 receptor; type: functional
[10] = target: T6, Sphingosine 1-phosphate receptor 5; assay: Antagonist activity at S1P5 receptor; type: functional
[11] = target: T5, Sphingosine 1-phosphate receptor 1; assay: Inhibition of S1P1 receptor at 25 uM
[12] = target: T4, Sphingosine 1-phosphate receptor 2; assay: Inhibition of S1P2 receptor at 25 uM

T3 sequence (Q99500 whole entry): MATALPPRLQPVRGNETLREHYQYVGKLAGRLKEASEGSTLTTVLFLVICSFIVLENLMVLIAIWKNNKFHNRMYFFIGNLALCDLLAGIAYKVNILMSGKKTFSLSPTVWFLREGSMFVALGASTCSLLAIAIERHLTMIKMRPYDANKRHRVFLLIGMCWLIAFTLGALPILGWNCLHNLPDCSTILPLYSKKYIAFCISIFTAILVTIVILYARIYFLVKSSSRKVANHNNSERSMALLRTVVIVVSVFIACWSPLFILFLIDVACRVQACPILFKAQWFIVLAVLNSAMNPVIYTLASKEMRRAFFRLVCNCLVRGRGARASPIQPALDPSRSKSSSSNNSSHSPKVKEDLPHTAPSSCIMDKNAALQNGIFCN
T4 sequence (O95136 whole entry): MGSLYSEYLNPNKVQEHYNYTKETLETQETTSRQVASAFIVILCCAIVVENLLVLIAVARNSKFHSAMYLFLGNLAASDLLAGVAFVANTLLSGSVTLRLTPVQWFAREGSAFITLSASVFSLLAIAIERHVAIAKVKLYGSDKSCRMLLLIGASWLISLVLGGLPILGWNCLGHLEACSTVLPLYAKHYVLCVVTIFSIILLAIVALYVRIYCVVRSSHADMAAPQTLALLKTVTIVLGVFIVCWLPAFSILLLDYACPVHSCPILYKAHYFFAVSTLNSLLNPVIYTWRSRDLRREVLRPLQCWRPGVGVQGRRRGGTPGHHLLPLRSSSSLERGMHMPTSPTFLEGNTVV
T6 sequence (Q9H228 whole entry): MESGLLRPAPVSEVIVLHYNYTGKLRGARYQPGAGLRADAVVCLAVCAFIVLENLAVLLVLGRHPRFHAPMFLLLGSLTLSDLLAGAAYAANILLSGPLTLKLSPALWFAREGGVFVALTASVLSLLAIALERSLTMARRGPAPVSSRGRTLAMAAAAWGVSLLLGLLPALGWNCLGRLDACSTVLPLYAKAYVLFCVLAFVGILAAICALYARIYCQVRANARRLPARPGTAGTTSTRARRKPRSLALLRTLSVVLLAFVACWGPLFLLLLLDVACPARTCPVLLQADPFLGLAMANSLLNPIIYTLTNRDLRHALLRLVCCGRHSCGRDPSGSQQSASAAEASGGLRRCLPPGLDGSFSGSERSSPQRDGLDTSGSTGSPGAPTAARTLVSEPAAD
T5 sequence (P21453 whole entry): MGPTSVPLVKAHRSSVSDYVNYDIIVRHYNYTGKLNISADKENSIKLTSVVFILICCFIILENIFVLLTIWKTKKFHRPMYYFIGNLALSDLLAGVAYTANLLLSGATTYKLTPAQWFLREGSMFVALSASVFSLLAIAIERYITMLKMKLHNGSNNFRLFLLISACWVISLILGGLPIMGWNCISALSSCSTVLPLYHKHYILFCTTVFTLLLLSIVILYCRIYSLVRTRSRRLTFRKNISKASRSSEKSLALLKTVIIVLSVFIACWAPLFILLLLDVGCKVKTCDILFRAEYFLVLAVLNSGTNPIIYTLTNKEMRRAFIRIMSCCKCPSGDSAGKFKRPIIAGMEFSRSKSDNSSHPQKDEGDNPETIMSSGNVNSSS

Work on `Cc1ccc(C)c(-c2oc(C(=O)Nc3c(C)cccc3C)cc2C)c1` yielded a pIC50 [1] of 6.04.

With `Cc1ccc(C)c(-c2cc(C)c(C(=O)Nc3c(C)cccc3C)o2)c1` the pIC50 [1] was 6.76.

For `Cc1cccc(C)c1NC(=O)c1cccc(-c2cc(Cl)ccc2Cl)n1`, the Activity [2] was “inactive”.

`Cc1ccc(C)c(-c2ccc(C(=O)Nc3c(C)cccc3C)s2)c1` was tested, and the inhibition [3] was 35%, the pIC50 [4] was 5.96 and the Activity [5] was “inactive”. The inhibition [6] was 40%, the pIC50 [1] was 7.23 and the inhibition [7] was 30%.

For `Cc1ccc(C)c(-c2ccc(C(=O)Nc3c(C)cccc3C)o2)c1`, the pIC50 [8] was less than 4.70, the pIC50 [9] was less than 4.70 and the pIC50 [10] was less than 4.70.

`Cc1ccc(C)c(-c2coc(C(=O)Nc3c(C)cccc3C)c2)c1` gave a pIC50 [1] of 6.68.

In the case of `CCc1cccc(C)c1NC(=O)c1nnc(-c2cc(Cl)ccc2Cl)o1`, the Activity [2] was “inactive”.

`Cc1ccc(C)c(-c2ccc(C(=O)Nc3c(C)cccc3C)n2C)c1` was tested, and the pIC50 [1] was 5.20.

`Cc1cccc(C)c1NC(=O)c1ccc(-c2cc(Cl)ccc2Cl)o1` was tested, and the pIC50 [8] was less than 4.70 and the pIC50 [9] was less than 4.70.

Work on `Cc1ccc(C)c(-c2cc(C(=O)Nc3c(C)cccc3C)co2)c1` yielded a pIC50 [1] of 6.63.

For `Cc1ccc(C)c(-c2cc(C(=O)Nc3c(C)cccc3C)ccc2C)c1`, the pIC50 [1] was 5.62.

For `Cc1ccc(C)c(-c2cccc(C(=O)Nc3c(C)cccc3C)c2)c1`, the inhibition [3] was 40%, the inhibition [11] was 30% and the pIC50 [1] was 7.12. For the same compound, the inhibition [12] was 25% and the inhibition [7] was 40%.

With `Cc1cccc(C)c1NCc1ccc(-c2cc(Cl)ccc2Cl)o1` the Activity [2] was “inactive”.
